Measurements reported in ChEMBL document CHEMBL4387709, “Discovery of Quinoline Analogues as Potent Antivirals against Enterovirus D68 (EV-D68)” (J Med Chem, 2019).
pEC50: −log10 of the molar value.

How the values were obtained:
[1] = tested on: enterovirus D68; test: Antiviral activity against Enterovirus D68 US/KY/14-18953 infected in human RD cells assessed as inhibition of virus-induced cytopathic effect incubated for 5 mins under shaking condition and measured after 3 days by neutral red dye-based photometric method; type: functional, organism-based; conditions: Enterovirus D, US/KY/14-18953, RD
Summary of the method: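 RD cells seeded one day ahead to ~90% confluence, PBS (Mg/Ca) wash, infected at ~MOI 0.01 with EV-D68 in DMEM/2% FBS/30 mM MgCl2 at 33 °C, 5% CO2. Compounds and 1% P/S added after 1 h. Plates shaken ~5 min, held 3 days, viable cells stained with neutral red (66 µg/ml), A540 read. EC50 from dose-response fits, triplicates.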

[2] = tested on: RD; test: Cytotoxicity against human RD cells after 3 days by neutral red dye-based photometric method; type: cell-based; conditions: rd, 72 h
[3] = Selectivity index, ratio of CC50 for human RD cells to EC50 for Enterovirus D68 US/KY/14-18953 infected in human RD cells; type: toxicity, cell-based; conditions: read-out: Ratio CC50/EC50

Row | Compound | pEC50 [1] | CC50 [2] [µM] | selectivity ratio [3]
1 | CCN(CC)CCNC(=O)c1cc(OCC(F)(F)F)nc2ccccc12 | 5.46 | 33.1 | 9.5
2 | CN(C)CCNC(=O)c1cc(-c2ccccc2)nc2ccc(F)cc12 | 6.22 | 38.8 | 64.7
3 | CN(C)CCCNC(=O)c1cc(-c2ccccc2)nc2ccccc12 | 5.46 | 44.9 | 12.8
4 | CCN(CC)CCNC(=O)c1cc(-c2ccc3c(c2)OCCO3)nc2ccccc12 | 5.05 | 49.9 | 5.5
5 | NNC(=O)c1cc(-c2ccccc2)nc2ccccc12 | 4.00 | > 300 | > 3
6 | CC(C)Oc1cc(C(=O)NCCN2CCCC2)c2ccccc2n1 | 5.77 | 36.9 | 21.7
7 | CCN(CC)CCNC(=O)c1cc(-c2ccc(-c3ccccc3)cc2)nc2ccccc12 | < 5.00 | 9.8 | –
8 | Cc1ccc2c(c1)c1c3n2CCNC3CCC1 (stereo unspecified) | 5.08 | 19 | –
9 | CN(C)CCCNC(=O)c1cc(-c2cccs2)nc2ccccc12 | 6.15 | 40.5 | 57.9
10 | CCN(CC)CCNC(=O)c1cc(-c2ccccc2)nc2ccc(Cl)cc12 | 5.72 | 13.5 | 7.1
11 | CCN(CC)CCNC(=O)c1cc(-c2ccccc2OC)nc2ccccc12 | 4.86 | 75.9 | 5.5
12 | CCN(CC)CCNC(=O)c1cc(-c2ccn[nH]2)nc2ccccc12 | 4.71 | 132 | 6.8
13 | CCN(CC)CCNC(=O)c1cc(-c2ccnn2C)nc2ccccc12 | 4.44 | 133 | 3.7
14 | CCC(CC)Oc1cc(C(=O)NCCN(CC)CC)c2ccccc2n1 | < 5.00 | 9.5 | –
15 | CC(C)Oc1cc(C(=O)NCCN2CCN(C)CC2)c2ccccc2n1 | 4.59 | 88.8 | 3.4
16 | CCN(CC)CCNC(=O)c1cc(-c2cccc(OC)c2)nc2ccccc12 | 5.80 | 36.5 | 22.8
17 | CCN(CC)CCNC(=O)c1cc(-c2cnc(OC)nc2)nc2ccccc12 | 4.06 | 174 | 2
18 | CC(C)Oc1cc(C(=O)NCCN)c2ccccc2n1 | 5.46 | 149 | 42.5
19 | CCN(CC)CCNC(=O)c1cc(OC)nc2ccccc12 | 4.28 | > 250 | > 4.8

Row | Compound | pEC50 [1] | CC50 [2] [µM] | selectivity ratio [3]
20 | CCN(CC)CCNC(=O)c1cc(-c2ccoc2)nc2ccccc12 | 5.82 | 122 | 81.7
21 | CCN(CC)CCNC(=O)c1cc(OCC2CC2)nc2ccccc12 | 5.15 | 38.5 | 5.4
22 | CC(C)Oc1cc(C(=O)NCCN2CCOCC2)c2ccccc2n1 | 4.76 | > 250 | > 14.3
23 | CCN(CC)CCNC(=O)c1cc(-c2ccccc2)nc2ccccc12 | 6.10 | 45.1 | 56.4
24 | CC(C)Oc1cc(C(=O)NC2CCN(C)CC2)c2ccccc2n1 | 4.75 | 101 | 5.7
25 | CN(C)CCNC(=O)c1cc(-c2ccccc2)nc2ccc(Cl)cc12 | 5.92 | 14.3 | 11.9
26 | CCN(CC)CCNC(=O)c1cc(-c2ccc(COC)cc2)nc2ccccc12 | 4.76 | 46.6 | 2.7
27 | CCOCCOc1cc(C(=O)NCCN(CC)CC)c2ccccc2n1 | 4.91 | 144 | 11.8
28 | O=C(NCCN1CCCC1)c1cc(-c2ccccc2)nc2ccccc12 | 6.40 | 46.7 | 117
29 | CCN(CC)CCNC(=O)c1cc(-c2c(C)noc2C)nc2ccccc12 | < 4.30 | 129 | –
30 | CCN(CC)CCNC(=O)c1cc(-c2cnc(N(C)C)nc2)nc2ccccc12 | 4.61 | 74.2 | 3
31 | CCN(CC)CCNC(=O)c1cc(-c2ccc(CN3CCOCC3)cc2)nc2ccccc12 | < 4.10 | 79.2 | –
32 | CCN(CC)CCNC(=O)c1cc(-c2ccsc2)nc2ccccc12 | 6.00 | 46.9 | 46.9
33 | CCOc1cc(C(=O)NCCN(CC)CC)c2ccccc2n1 | 5.23 | 165 | 27.9
34 | CCN(CC)CCNC(=O)c1cc(-c2ccc3c(c2)CCO3)nc2ccccc12 | 5.80 | 29.5 | 18.4
35 | COc1ccc2nc(-c3ccccc3)cc(C(=O)NCCN(C)C)c2c1 | 5.09 | 31.8 | 3.9
36 | NNC(=O)c1cc(-c2cccs2)nc2ccccc12 | 4.92 | > 100 | > 8.4
37 | O=C(NC1CN2CCC1CC2)c1cc(-c2ccccc2)nc2ccccc12 (stereo unspecified) | 5.46 | 46.5 | 13.3
38 | CC(C)Oc1cc(C(=O)N2CCN(C)CC2)c2ccccc2n1 | < 4.00 | > 300 | –

Row | Compound | pEC50 [1] | CC50 [2] [µM] | selectivity ratio [3]
39 | CCN(CC)CCNC(=O)c1cc(OC2CCCC2)nc2ccccc12 | 5.17 | 11.7 | 1.7
40 | CCN(CC)CCNC(=O)c1cc(OCc2ccccc2)nc2ccccc12 | 5.96 | 13.5 | 12.3
41 | CCC(C)Oc1cc(C(=O)NCCN(CC)CC)c2ccccc2n1 (stereo unspecified) | 5.55 | 15.7 | 5.6
42 | CCCOc1cc(C(=O)NCCN(CC)CC)c2ccccc2n1 | 5.31 | 46.7 | 9.5
43 | CCN(CC)CCNC(=O)c1cc(-c2ccccc2)nc2ccc(F)cc12 | 5.89 | 24.9 | 19.2
44 | CCN(CC)CCCNC(=O)c1cc(-c2ccccc2)nc2ccccc12 | 5.02 | 45.4 | 4.7
45 | CCN(CC)CCNC(=O)c1cc(-c2ccc(OC)cc2)nc2ccccc12 | 5.62 | 31.6 | 13.2
46 | CCN(CC)CCNC(=O)c1cc(-c2cccs2)nc2ccccc12 | 6.22 | 37.4 | 62.3
47 | CC(C)Oc1cc(C(=O)NCCN(C)C)c2ccccc2n1 | 5.77 | 38.5 | 22.6
48 | CCN(CC)CCNC(=O)c1cc(-c2cnn(C)c2)nc2ccccc12 | < 4.00 | 251 | –
49 | CCN(CC)CCNC(=O)c1cc(-c2ccccc2)nc2ccc(OC)cc12 | 4.91 | 27.5 | 2.2
50 | CCN(CC)CCNC(=O)c1cc(-c2ccc(Cl)s2)nc2ccccc12 | 6.10 | 6.1 | 7.6
51 | CN(C)c1ccc(NC(=O)c2cc(-c3ccccc3)nc3ccccc23)cc1 | < 4.00 | > 350 | > 3.5
52 | CC(C)Oc1cc(C(=O)NCCCN(C)C)c2ccccc2n1 | 4.94 | 122 | 10.7
53 | CCN(CC)CCNC(=O)c1cc(-c2ccncc2)nc2ccccc12 | 5.18 | 174 | 26.3
54 | N=C(N)NC(=O)c1cc(-c2ccccc2)nc2ccccc12 | 4.46 | > 250 | > 7.2
55 | O=C(NCCCn1ccnc1)c1cc(-c2cccs2)nc2ccccc12 | 5.05 | 55.7 | 6.3
56 | CCN(CC)CCNC(=O)c1cc(OC(C)C)nc2ccccc12 | 5.60 | 111 | 44.5
